High-throughput results as filed in PubChem BioAssay.
NF-kB expr up: NF-kB expression increase, human neuronal cells | NF-kB reporter expression; hits give high values | fold change at 12.5 µM | 1.6% of 190,000 active | AID 1239; in the data active means fold change above about 3.3
STAT1 activator: increases IFN-gamma driven STAT1 reporter signal; 2.6% of 200,000 active; activation (% of control), % at 5.5 µM; NIH 3T3 STAT1-luciferase reporter, luminescence; 100% = IFN-gamma alone, no compound;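 active means activation above the screen-wide mean activation plus 3 SD, cut at about 130% in these data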;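 further: raw ratio to IFN-gamma control signal so 100% means no change and 0% no light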
STAT1 inh: STAT1 signaling inhibition; NIH 3T3 STAT1-luciferase reporter, IFN-gamma, luminescence; 0.35% of 200,000 active; inhibition, % at 5.5 µM;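 active means inhibition above a set limit, the mean inhibition across all tested compounds plus 3 SD, cut at about 34% in these data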;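 further: 0% = IFN-gamma with DMSO and 100% = IFN-gamma with 300 µM nifuroxazide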
STAT3 blocker: STAT3 signaling inhibition; inhibition, % at 5.5 µM; 0.89% of 190,000 active; AID 862; U3A cells, IL-6 STAT3-luciferase reporter, luminescence; host cell line lacks STAT1;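 active means inhibition above the mean inhibition across all screened compounds plus 3 SD, cut at about 44% in these data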;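 further: 0% = DMSO only wells and 100% = 100 µM nifuroxazide control wells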
APP 5'UTR act: activates APP 5'UTR luciferase reporter | SH-SY5Y APP 5'UTR luciferase reporter, luminescence; zero percent = DMSO vehicle wells | activation, % at 2 µM | 1% of 190,000 active;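 active means activation above a set limit, based on mean plus 3 SD of controls, cut at about 140% in these data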
STAT3 activator: increases IL-6 driven STAT3 reporter signal; U3A cells, IL-6 STAT3-luciferase reporter, luminescence; 100% = signal with IL-6 EC80 alone; activation (% of control), % at 5.6 µM; 0.91% of 190,000 active; AID 871;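 active means activation above the screen-wide mean of compound activation plus 3 SD, cut at about 130% in these data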;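 further: 0% = background luminescence of wells with medium and substrate only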
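Material: STAT3-luciferase reporter U3A cells; Probe or stimulus: IL-6 (33 ng/mL); Incubation: compound pre-incubation 1 h before IL-6, then 6 h stimulation at 37 °C; Technique: luminescence from STAT3-driven luciferase reporter; Evaluation: % activation versus median of IL-6-stimulated wells; Controls: IL-6-only high control.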
STAT1 activ conf: confirmation of STAT1 signaling activators; shares compounds with STAT1 activator; NIH 3T3 STAT1-luciferase reporter, IFN-gamma potentiation, luminescence; 100% = IFN-gamma EC80 alone, no compound; activation (% of control), % at 5.7 µM; 97% of 1,200 active; AID 1262;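 active means activation above a set limit carried over from the earlier primary STAT1 screen, cut at about 140% in these data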;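 further: simple ratio to median IFN-gamma plus DMSO wells so 0% means no light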
NFkB act STAT1ct: activates NF-kappaB, counter-screen to STAT1 activators | shares compounds with STAT1 activator | HEK293T NF-kB luciferase reporter, TNF-alpha stimulated, luminescence; 100% = TNF-alpha with vehicle only | activation (% of control), % at 5.7 µM | 43% of 1,200 active | AID 1306;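 active means activation above the mean of solvent-only control wells plus 3 SD, set per campaign, cut at about 130% in these data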;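 further: TNF-alpha given at a submaximal dose yielding about 80% of full reporter signal; values are well signal over median control so 100% means no change and 0% no light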
STAT3 act STAT1c: activates human STAT3, counter-screen to STAT1 activators | shares compounds with STAT1 activator | U3A cells STAT3-luciferase reporter, IL-6, luminescence; cells lack STAT1; 100 = IL-6 alone, no compound effect | activation (% of control), % at 5.7 µM | 46% of 1,200 active | AID 1316;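 active means activation above the solvent-only control well mean plus 3 SD, set per plate batch, cut at about 110% in these data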;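 further: 0% = no luminescence and 100% = median IL-6 plus DMSO wells; higher means more STAT3 reporter activation so hits are non-selective activators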
* hit, by the source's call; / = no result shown. In the library only some 5.1% were active in any assay of this set; here they are far more common.

SMILES | NF-kB expr up | STAT1 activator | STAT1 inh | STAT3 blocker | APP 5'UTR act | STAT3 activator | STAT1 activ conf | NFkB act STAT1ct | STAT3 act STAT1c
O=C(Nc1ccc2oc(-c3ccccc3Cl)nc2c1)c1ncn[nH]1 | 5.1* | 156* | -61 | 11 | 60 | 94 | 204* | 132 | 114*
Cc1ccc(C(=O)c2sc3nsc(C)c3c2N)cc1 | 6.3* | 154* | -59 | 14 | 198* | 94 | 239* | 145* | 114*
Cc1ccc(-c2noc(-c3cccs3)n2)cc1 | 7.9* | 154* | -56 | 27 | 135* | 82 | 220* | 112 | 111*
CS(=O)(=O)c1ccc(Cl)c(NC(=O)COC(=O)c2cccc(C#N)c2)c1 | 1.5 | 98 | 3 | 6 | 18 | 102 | / | / | /
CCCCC(=O)Nc1cccc(-c2nnc(-c3ccccc3)o2)c1 | 0.77 | 117 | -23 | 28 | 28 | 79 | / | / | /
COc1ccc(Cn2c(C3CC3)nc3ccc(NC(=O)C4CC4)cc3c2=O)cc1 | 8.4* | 209* | -119 | -5 | 173* | 110 | 294* | 144* | 124*
CC(=O)c1cnc2cc(-c3ccccc3)nn2c1C | 2.9 | 170* | -77 | 19 | 16 | 86 | 195* | 131 | 109
Cn1c(O)c(C=Nc2ccc(Br)cc2)sc1=O | 1.9 | 160* | -65 | 2 | 165* | 100 | 189* | 136* | 99
C#Cc1ccc(CN2CCN(Cc3ccsc3)C(CCO)C2)cc1 (centres undefined) | 1 | 93 | 6 | 5 | -8 | 99 | / | / | /
Cc1ccc(OCc2nc(-c3ccccc3)no2)c(C)c1 | 5.2* | 163* | -70 | 10 | 120 | 92 | 185* | 129 | 110
CSc1nnc(-c2ccccc2SC)o1 | 1.3 | 97 | 2 | 18 | 8 | 86 | / | / | /
Clc1ccc(C2=NN=C3COc4ccccc4N3C2)cc1 | 1.4 | 100 | 0 | -3 | 19 | 103 | / | / | /
C=CCn1c(CNC(=O)c2ccccc2F)nnc1SCc1nc2ccccc2c(=O)[nH]1 | 1.2 | 104 | -6 | 3 | -7 | 99 | / | / | /
O=C(Nc1ccc2c(c1)Cc1ccccc1-2)c1ccco1 | 4* | 174* | -81 | 18 | 179* | 87 | 211* | 139* | 102
Cc1ccc(C(=O)Nc2ccc(SC(F)F)cc2)s1 | 1.2 | 173* | -80 | 0 | 112 | 102 | 205* | 141* | 98
O=C(N=Nc1c(O)n(Cc2ccccc2)c2ccccc12)c1ccc(O)cc1 | 2.5 | 161* | -68 | -8 | 153* | 109 | 217* | 111 | 118*
O=C(O)c1ccc(-c2ccccc2Cl)o1 | 0.96 | 98 | 3 | 2 | 0 | 100 | / | / | /
O=S(=O)(c1ccc(Cl)cc1)N1CCN=C1SCc1ccc(Cl)c(Cl)c1 | 1.1 | 105 | -6 | 4 | -13 | 101 | / | / | /
CN(C)c1ccc(/C=N/NC(=O)C2CC2c2ccccc2)cc1 (centres undefined) | 0.95 | 103 | -5 | 12 | -10 | 96 | / | / | /
COc1ccc2nc(-c3ccco3)c(-c3ccco3)nc2c1 | 0.75 | 99 | 1 | 4 | 6 | 102 | / | / | /
CC(C)(C)n1nc2c(c1NC(=O)c1cc3ccccc3o1)CS(=O)(=O)C2 | 1.1 | 104 | -5 | -15 | -19 | 114 | / | / | /
